Compound activity as filed in PubChem BioAssay.
TRPC4 potent: TRPC4 (mouse) allosteric potentiation | 0.42% of 310,000 active | HEK293 TRPC4beta/mu-opioid, DAMGO EC20, Fluo-4 Ca2+ flux; active compounds read high | Q9QUQ5 | B-score at 10 µM;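 active = B-score of calcium response area above 5 SD of library B-scores, with initial fluorescence ratio within 5 SD of library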;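 note: B-score of integrated fluorescence ratio over time as area under calcium response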
TRPC4 inh: inhibitors of mouse TRPC4 channel. Q9QUQ5. HEK293 TRPC4beta/mu-opioid, DAMGO-evoked Fluo4 calcium flux; active compounds read low. B-score at 10 µM. 0.39% of 300,000 active. AID 2247;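 active = B-score over 3 SD under the library average, no early fluorescence shift, positive overall ratio signal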
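Assay system: TRPC4beta/mu-opioid receptor HEK293 cell line; compound dosing: single concentration per test compound; detection: Fluo4 Ca2+ flux fluorescence; evaluation: per-well B score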
TRPC4 agonist: activators of mouse TRPC4 channel | Q9QUQ5 | 0.49% of 310,000 active | B-score at 10 µM | AID 2237 | HEK293 TRPC4beta/mu-opioid, Fluo4 calcium fluorescence; active compounds read high;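 active = B-score above 5 SD of library B-scores, and initial fluorescence ratio not above library mean plus 5 SD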;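 note: positive B-score marks a calcium rise read as TRPC4 activation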
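Incubation: 45 min room-temperature Fluo4 loading, 110 s read / System: HEK293 cells stably co-expressing mouse TRPC4beta and mu-opioid receptor / Signal: Fluo4 fluorescence, kinetic / Control set: buffer (low) and maximal DAMGO (high) / Measure: integrated baseline-normalised fluorescence ratio, converted to per-well B score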
CR mimetic SO: caloric restriction mimetics inhibiting age-related superoxide in yeast; S. cerevisiae aged cells, superoxide DHE fluorescence; active compounds read low; superoxide response (% of plate mean), % at 10 µM; 0.18% of 330,000 active; AID 2690;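 active = superoxide response under a set limit, about three screen SD below normal, cut at about 65% in these data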;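 note: yeast aged for seven days with compound at 30 °C before DHE staining; 100% = average MFI of all compound-treated wells on the plate with controls excluded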
TRPC6 activator: activates the mouse TRPC6 cation channel. Q61143. 0.13% of 310,000 active. B-score at 10 µM. HEK293-TRPC6 membrane potential dye fluorescence; active compounds read high;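 active = B-score of the integrated fluorescence ratio above library mean plus 3 SD, and starting fluorescence ratio within library mean plus 5 SD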;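 note: higher score means more depolarization so channel activation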
Target sequence (Q61143 whole entry, looked up): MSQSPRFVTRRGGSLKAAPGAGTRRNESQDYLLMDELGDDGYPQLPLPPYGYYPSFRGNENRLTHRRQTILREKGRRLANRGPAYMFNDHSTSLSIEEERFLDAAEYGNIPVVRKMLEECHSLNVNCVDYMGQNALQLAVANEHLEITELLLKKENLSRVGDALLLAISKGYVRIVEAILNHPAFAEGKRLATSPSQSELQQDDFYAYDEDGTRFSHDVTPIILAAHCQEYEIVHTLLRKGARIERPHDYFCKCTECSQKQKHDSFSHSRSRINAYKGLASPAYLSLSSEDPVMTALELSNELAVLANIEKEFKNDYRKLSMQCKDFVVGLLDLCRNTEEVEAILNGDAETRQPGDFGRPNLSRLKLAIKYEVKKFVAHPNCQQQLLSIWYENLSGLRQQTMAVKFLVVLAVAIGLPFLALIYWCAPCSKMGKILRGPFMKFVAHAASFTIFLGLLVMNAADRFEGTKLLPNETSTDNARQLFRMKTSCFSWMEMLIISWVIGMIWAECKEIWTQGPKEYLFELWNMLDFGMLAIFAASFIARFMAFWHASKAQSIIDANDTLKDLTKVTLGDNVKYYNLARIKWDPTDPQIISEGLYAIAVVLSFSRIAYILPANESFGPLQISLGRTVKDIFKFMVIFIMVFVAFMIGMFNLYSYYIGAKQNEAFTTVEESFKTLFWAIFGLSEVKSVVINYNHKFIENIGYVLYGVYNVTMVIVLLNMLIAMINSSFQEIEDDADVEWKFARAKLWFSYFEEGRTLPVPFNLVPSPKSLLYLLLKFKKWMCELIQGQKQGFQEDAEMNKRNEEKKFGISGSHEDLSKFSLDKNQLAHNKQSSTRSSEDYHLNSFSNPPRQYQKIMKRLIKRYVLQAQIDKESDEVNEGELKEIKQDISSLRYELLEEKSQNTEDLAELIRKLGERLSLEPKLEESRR
TRPC6 inh: mouse TRPC6 channel inhibition; Q61143; HEK293-TRPC6, membrane potential dye, ACh-evoked depolarization; active compounds read low; B-score at 10 µM; 1.1% of 310,000 active; AID 2553;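 active = B-score under library mean minus 3 SD, initial fluorescence not abnormally high, positive integrated signal ratio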;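 note: B-score derived from integrated fluorescence ratio over the kinetic read; more negative B-score means stronger inhibition of depolarization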
TRPC4 sel inh 2: second check of whether TRPC6 inhibitors also affect mouse TRPC4 | shares compounds with TRPC6 inh | HEK293 TRPC4/MOR, membrane potential dye fluorescence; channel activated by saturating DAMGO dose | inhibition, % at 10 µM | 42% of 920 active | AID 2776;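 active = compounds whose fluorescence signal differed from control wells by over 3 SD, either direction, in both duplicate plates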
TRPC4 spec: mouse TRPC4 off-target activity of TRPC6 inhibitors | shares compounds with TRPC6 inh | HEK293 TRPC4/mu-opioid, membrane potential fluorescence | activity change, negative = inhibition, % at 10 µM | 61% of 920 active | AID 2777;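 active = rise or fall in signal beyond 3 SD of buffer-only wells in both replicate plates, either sign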;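 note: integrated kinetic ratio of fluorescence range over baseline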
HEK293 MPD ctr 2-1: parental HEK293 nonspecific activity of TRPC6 inhibitors, second screen; 31% of 920 active; shares compounds with TRPC6 inh; signal change vs control, % at 10 µM; parental HEK293 membrane potential dye fluorescence; maximal acetylcholine challenge after compound addition;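 active = membrane potential signal moving either way by over 3 SD of the maximum-effect control, in both duplicate plates, meaning non-specific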
HEK293 MPD ctr-1: checks TRPC6 inhibitor effects in parental HEK293 cells; shares compounds with TRPC6 inh; parental HEK293 membrane potential dye fluorescence; membrane potential signal change, % at 10 µM; 60% of 920 active; AID 2780;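 active = membrane potential signal shifting up or down by more than 3 SD of buffer-only wells, on both duplicate plates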
HEK293 MPD ctr-2: counter-screen for TRPC6 modulators: effect in parental HEK293 cells. shares compounds with TRPC6 inh. membrane potential dye fluorescence. membrane potential signal change, % at 10 µM. 51% of 2,400 active;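 active = membrane potential signal moves up or down beyond 5 SD from buffer-only wells, on both duplicate plates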
HEK293 MPD ctr 2-2: parental HEK293 nonspecific activity of TRPC6 modulators, second screen. shares compounds with TRPC6 inh. membrane potential dye fluorescence; after compound, maximal acetylcholine stimulation. inhibition, % at 10 µM. 14% of 2,400 active;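 active = membrane potential signal drops by more than 5 SD from the mean control signal, in both duplicate plates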;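 note: plate controls were acetylcholine ECmax control wells for no effect and buffer only wells for full effect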
TRPC4 ctr mod: selectivity of TRPC6 modulators against mouse TRPC4. shares compounds with TRPC6 inh. HEK293 TRPC4/mu-opioid, membrane potential fluorescence. percent change from control (negative = decrease, positive = increase), % at 10 µM. 69% of 2,400 active;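 active = membrane potential signal moved up or down beyond 5 SD of buffer control wells, in both duplicate plates, actives on both sides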;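 note: plate controls were assay buffer wells for no effect and DAMGO maximal-effect wells for full effect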
TRPC4/MOR inh 2: mouse TRPC4 off-target activity of TRPC6 modulators, second screen; shares compounds with TRPC6 inh; HEK293 TRPC4/mu-opioid, membrane potential dye fluorescence; stimulated with maximal-effect DAMGO; 55% of 2,400 active; inhibition, % at 10 µM;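 active = drop in membrane potential signal beyond 5 SD of the control wells in both duplicate plates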;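 note: TRPC4 counter screen for TRPC6 hits run under conditions tuned for TRPC6 not TRPC4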
TRPC6 inh conf: mouse TRPC6 inhibitor confirmation | shares compounds with TRPC6 inh | HEK293-TRPC6, membrane potential dye, ACh-evoked depolarization | inhibition, % at 10 µM | 43% of 3,300 active;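 active = fluorescence ratio falls more than 5 SD below the full-stimulation control mean, in both duplicate runs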;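 note: integrated fluorescence ratio of peak minus minimum over baseline after agonist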
TRPC6 act confirm: mouse TRPC6 activator confirmation; shares compounds with TRPC6 inh; HEK293-TRPC6 membrane potential dye fluorescence, FDSS; activation, % at 10 µM; 11% of 2,800 active; AID 488961;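 active = ratio signal rise beyond 5 SD above unstimulated control wells' mean, seen in both duplicate runs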;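 note: plate controls were buffer EC0 wells for no effect and acetylcholine ECmax response for full effect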
* hit, by the source's call; i = inactive; . = no result given. Compounds with a hit are over-represented: about 2.3% of the library has one in this group of screens.

SMILES	TRPC4 potent	TRPC4 inh	TRPC4 agonist	CR mimetic SO	TRPC6 activator	TRPC6 inh	HEK293 MPD ctr-2	HEK293 MPD ctr 2-2	TRPC4 ctr mod	TRPC4/MOR inh 2	TRPC6 inh conf	TRPC6 act confirm	others
Cc1ccc(C(OCCN(C)C)c2cccc(C(F)(F)F)c2)cc1 (centres undefined)	i	i	i	101	i	-5.4*	i	i	18%*	38%*	i	.
CCOC(=O)C1(CCOc2ccccc2)CCN(Cc2cc(OC)c(O)c(OC)c2)CC1	i	i	i	106	i	i	.	.	.	.	.	.
COc1ccc(C2=NCCc3cc(OC)c(OC)cc32)cc1OC	i	i	i	108	i	-7.4*	-410%*	i	-70%*	62%*	63%*	i
COc1ccc(-c2nc3n(c2C)CCC3)cc1	i	i	i	74	i	-5.8*	-266%*	i	-36%*	44%*	i	i
Cc1ccc(-n2cccn2)c(CN2CCCC(CNC(=O)c3ccc(F)cc3)C2)c1 (centres undefined)	i	i	i	90	i	i	.	.	.	.	.	.
Cc1ccc(C(=O)OCCc2sc[n+](Cc3ccccc3)c2C)cc1	i	i	i	101	i	-9.4*	.	.	.	.	80%*	i	TRPC4 sel inh 2=i;TRPC4 spec=-12%*;HEK293 MPD ctr 2-1=31%*;HEK293 MPD ctr-1=-170%*
COc1ccc(-c2csc(NC(C)c3nc4cc(C(=O)NCCCO)ccc4n3Cc3ccc(C)cc3)n2)cc1 (centres undefined)	i	i	i	101	i	i	.	.	.	.	.	.
CCCCOc1ccccc1NC(=O)CSc1nnnn1C(C)(C)C	i	i	i	95	12*	i	187%*	i	38%*	i	.	114%*
CCc1nnc(NC(=O)Cc2sc(C)nc2-c2ccc(C)cc2)s1	i	i	i	93	i	i	.	.	.	.	.	.
OCCNc1nc(Nc2cccc(O)c2)nc2ccccc12	i	i	i	110	i	i	.	.	.	.	.	.
CN1CCN(/N=C/c2ccc(-c3ccc([N+](=O)[O-])cc3Cl)o2)CC1	i	i	i	90	13*	i	260%*	i	39%*	i	i	92%*
Cc1ccc(SCCNC(=S)Nc2cc(C)ccc2C)cc1	i	i	i	113	i	i	.	.	.	.	.	.
